How the values were obtained:
[1] = test system: MDA-MB-231 cells; experiment: MTT cell viability assay, MDA-MB-231; assay type: cell-based, human; conditions: highest dose 100 μM, compared to unconjugated [Re(CO)3(H2O)3]+
[2] = test system: 4T1 cells; experiment: MTT cell viability assay, 4T1; assay type: cell-based, mouse; conditions: highest dose 100 μM, compared to unconjugated [Re(CO)3(H2O)3]+
Outline: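 4T1 cells were kept in DMEM with 10% FBS and penicillin/streptomycin at 37 °C, 5% CO2, then seeded at 2000 cells/100 μL. Test compound or free [Re(CO)3(H2O)3]+ was applied at 0.1–100 μM for 24 h. Cells were washed 3× with PBS and grown 48 h in DMEM/10% FBS. MTT was added for 4 h, cells were solubilised with SDS, and absorbance was read at 595 nm.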

[3] = target: T1, LHRH receptor (Homo sapiens, UniProt P30968); experiment: LHRH receptor competition assay of 99mTc conjugate, MDA-MB-231; assay type: cell-based; conditions: MDA-MB-231 cells, cotreatment with 100 μg LHRH, 1 μCi, 37 °C, γ counter; n = 3
T1 sequence (P30968 1-328): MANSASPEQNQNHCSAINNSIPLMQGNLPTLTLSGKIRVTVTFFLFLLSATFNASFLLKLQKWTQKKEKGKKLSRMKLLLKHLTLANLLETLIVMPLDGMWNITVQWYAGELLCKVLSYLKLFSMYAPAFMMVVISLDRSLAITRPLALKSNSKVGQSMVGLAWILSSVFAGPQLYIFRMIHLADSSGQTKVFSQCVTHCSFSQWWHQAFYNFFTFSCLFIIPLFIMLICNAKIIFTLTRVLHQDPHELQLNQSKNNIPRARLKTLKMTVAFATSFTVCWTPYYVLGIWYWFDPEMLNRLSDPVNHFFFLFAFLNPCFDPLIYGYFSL
Outline: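 MDA-MB-231 cells were grown in DMEM with 5 mM L-glutamine, 1% penicillin/streptomycin and 10% FBS at 37 °C, 5% CO2. Cells were seeded at 2 × 10^5 per well and cultured 48 h. 1 μCi (0.037 MBq) of 99mTc-labelled conjugate was added together with 100 μg LHRH and incubated at 37 °C for 15, 30, 60 and 120 min (n = 3). Cells were washed 3× in PBS, trypsinised and γ-counted. Uptake is % of cell counts over total counts, reported as mean ± SEM.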

cell uptake with LHRH cotreatment (competition) [3] | Substance | cytotoxicity at the highest dose [1] | cytotoxicity at the highest dose [2]
– | Re-Acdien-LHRH: Acdien-LHRH reacted with equimolar [Re(CO)3(H2O)3]+; nonradioactive rhenium-LHRH conjugate | did not induce cytotoxicity | –
– | Re-Acdien-peg-LHRH: PEGylated Acdien-peg-LHRH chelated with [Re(CO)3(H2O)3]+ | did not induce cytotoxicity | did not induce cytotoxicity
decrease | ^99mTc-Acdien-LHRH: Acdien-LHRH radiolabeled with [99mTc(CO)3]+ from Isolink kit | – | –
